pIC50: −log10 of the molar value. Where a SMILES comes first, the peptide text is derived from it.
Target: Integrin alpha-IIb/beta-3 (Homo sapiens, UniProt P08514+P05106)
Experiment: Inhibition of platelet aggregation (PRP)
In short: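 Aggregation of platelets in platelet-rich plasma was induced with ADP, and inhibition of this aggregation was measured.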

Integrin alpha-IIb/beta-3, sequence (P05106 27-788 limits assumed): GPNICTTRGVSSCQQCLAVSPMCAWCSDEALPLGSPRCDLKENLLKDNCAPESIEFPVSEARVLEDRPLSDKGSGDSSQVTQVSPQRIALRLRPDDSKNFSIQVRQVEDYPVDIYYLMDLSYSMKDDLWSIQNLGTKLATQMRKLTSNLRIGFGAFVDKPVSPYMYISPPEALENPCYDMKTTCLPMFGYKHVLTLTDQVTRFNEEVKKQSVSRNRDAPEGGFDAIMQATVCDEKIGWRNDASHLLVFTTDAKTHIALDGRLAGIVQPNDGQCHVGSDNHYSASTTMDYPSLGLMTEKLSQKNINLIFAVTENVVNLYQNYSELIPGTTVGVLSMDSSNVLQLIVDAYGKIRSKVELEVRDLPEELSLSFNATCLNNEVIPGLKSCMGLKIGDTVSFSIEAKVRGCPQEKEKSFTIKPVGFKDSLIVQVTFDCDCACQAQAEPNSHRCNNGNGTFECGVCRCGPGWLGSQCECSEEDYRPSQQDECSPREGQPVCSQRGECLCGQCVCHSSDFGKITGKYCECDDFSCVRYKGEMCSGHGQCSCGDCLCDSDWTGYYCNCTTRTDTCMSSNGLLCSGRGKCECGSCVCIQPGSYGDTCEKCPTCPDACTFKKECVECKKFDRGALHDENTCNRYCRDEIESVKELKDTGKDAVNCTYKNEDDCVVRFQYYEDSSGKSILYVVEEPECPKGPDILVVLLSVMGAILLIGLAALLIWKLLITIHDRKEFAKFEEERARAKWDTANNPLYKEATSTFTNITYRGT
Integrin alpha-IIb/beta-3, sequence (P08514 32-887 limits assumed): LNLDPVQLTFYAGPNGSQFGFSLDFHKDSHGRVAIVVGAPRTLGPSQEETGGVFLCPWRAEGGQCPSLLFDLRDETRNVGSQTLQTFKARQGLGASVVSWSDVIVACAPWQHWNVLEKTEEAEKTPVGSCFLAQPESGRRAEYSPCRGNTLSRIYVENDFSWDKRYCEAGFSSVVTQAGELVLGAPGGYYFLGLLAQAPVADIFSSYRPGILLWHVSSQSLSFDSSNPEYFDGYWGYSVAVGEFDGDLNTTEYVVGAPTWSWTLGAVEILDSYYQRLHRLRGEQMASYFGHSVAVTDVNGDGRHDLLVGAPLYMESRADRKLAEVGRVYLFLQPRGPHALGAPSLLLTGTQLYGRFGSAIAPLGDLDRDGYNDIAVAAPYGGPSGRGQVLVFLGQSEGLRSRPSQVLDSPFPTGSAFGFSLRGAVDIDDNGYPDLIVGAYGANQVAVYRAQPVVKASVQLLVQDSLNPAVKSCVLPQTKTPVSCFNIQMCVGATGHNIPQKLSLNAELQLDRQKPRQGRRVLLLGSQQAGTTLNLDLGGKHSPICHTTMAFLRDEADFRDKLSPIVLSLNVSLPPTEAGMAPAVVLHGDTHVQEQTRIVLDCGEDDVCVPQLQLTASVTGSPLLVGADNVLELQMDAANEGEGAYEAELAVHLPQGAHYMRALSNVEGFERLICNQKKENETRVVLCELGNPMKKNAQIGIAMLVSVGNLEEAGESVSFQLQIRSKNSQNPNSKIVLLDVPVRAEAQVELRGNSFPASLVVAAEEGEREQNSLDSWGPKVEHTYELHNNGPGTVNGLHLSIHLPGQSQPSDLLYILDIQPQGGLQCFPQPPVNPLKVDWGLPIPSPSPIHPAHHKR
Integrin alpha-IIb/beta-3, sequence (P08514 891-1039 limits assumed): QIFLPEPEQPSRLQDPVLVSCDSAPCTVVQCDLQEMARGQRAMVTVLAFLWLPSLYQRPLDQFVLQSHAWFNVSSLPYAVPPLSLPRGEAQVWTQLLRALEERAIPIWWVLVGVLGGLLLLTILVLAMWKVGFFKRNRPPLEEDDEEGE

Structure (SMILES) | pIC50
N=C(N)NCCCCCCCC(=O)N[C@@H](CC(=O)O)C(=O)N[C@@H](Cc1ccccc1)c1nnn[nH]1 | 5.40
N=C(N)NCCCCCCCC(=O)N[C@@H](CC(=O)O)C(=O)NCCc1ccccc1 | 4.22
N=C(N)NCCCCCCCC(=O)N[C@@H](CC(=O)O)C(=O)N[C@@H](Cc1ccccc1)C(=O)O [N-(1-Carboxy-2-phenyl-ethyl)-3-[8-(diaminomethyl-amino)-octanoylamino]-succinamic acid] | 5.80
NC(N)=NCCC[C@H](N)C(=O)NCC(=O)N[C@@H](CC(=O)O)C(=O)N[C@@H](Cc1ccccc1)C(=O)O (H-RGDF-OH) | 4.40
